Results reported in ChEMBL document CHEMBL3997773, “Synthesis of C-4-Substituted Steviol Derivatives and Their Inhibitory Effects against Hepatitis B Virus” (J Nat Prod, 2016).
Active and inactive are the calls of the source. The calls are words filed in the database; no cut-off is given here.

Assays:
[1] = system: Hepatitis B virus; assay: Decrease in HBV X promoter activity infected in human HuH7 cells cotransfected with pHBV1.2 at 10 ug/ml after 24 hrs by luciferase reporter gene assay; assay type: cell-based
Outline: (§1)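 Huh7 cells were seeded for 24 h, then cotransfected with pHBV1.2, pRLSV40 and a pGL4.17-based Core (nt 1636-1851), S (nt 3114-220), PreS (nt 2438-2855) or X (nt 1071-1357) promoter-luciferase construct for 24 h. Cells were then treated at 10 μg/mL for 24 h and lysates were assayed for luciferase. Mean ± SD, n = 3.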

[2] = system: Huh-7; assay: Decrease in IKBalpha protein expression in human HuH7 cells transfected with pHBV1.2 at 2.5 ug/ml after 2 days by immunoblot method relative to control; assay type: functional
Outline: (§2)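 Huh7 cells were transfected with pHBV1.2 for 2 days, then treated at 2.5, 5 or 10 μg/mL for another 2 days. Whole-cell protein was extracted with protease inhibitors. NF-κB p65/p50, phospho-p65, IKKα/β and IκBα/phospho-IκBα were detected by immunoblot. Blots are representative of three experiments.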

[3] = system: Huh-7; assay: Decrease in SAPK/JNK protein expression in human HuH7 cells transfected with pHBV1.2 at 2.5 to 10 ug/ml after 2 days by immunoblot method
[4] = system: Huh-7; assay: Decrease in NF-kB p50 protein expression in human HuH7 cells transfected with pHBV1.2 at 10 ug/ml after 2 days by immunoblot method relative to control; assay type: functional; outline: as §2
[5] = system: Huh-7; assay: Decrease in IKKbeta protein expression in human HuH7 cells transfected with pHBV1.2 at 10 ug/ml after 2 days by immunoblot method relative to control; assay type: functional; outline: as §2
[6] = system: Huh-7; assay: Decrease in NF-kB p65 protein expression in human HuH7 cells transfected with pHBV1.2 at 5 ug/ml after 2 days by immunoblot method relative to control; assay type: functional; outline: as §2
[7] = system: Huh-7; assay: Decrease in IKBalpha protein expression in human HuH7 cells transfected with pHBV1.2 after 2 days by immunoblot method; assay type: functional, cell-based; outline: as §2
[8] = Antiviral activity against Hepatitis B virus subtype adw2 infected in human HuH7 cells assessed as reduction in HBx level at 5 ug/ml after 2 days by immunoblot method relative to control; assay type: functional
Outline: (§3)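 Huh7 cells were transfected with pHBV1.2 (1.2-fold HBV adw2 genome) for 2 days, then exposed to 2.5, 5 or 10 μg/mL for another 2 days. Whole-cell protein was extracted with protease inhibitors. SHBs, HBcAg and HBx were detected by immunoblot, with α-tubulin for comparison.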

[9] = Effect on AP-2 (unknown origin) promoter activity expressed in human HuH7 cells cotransfected with pHBV1.2 at 10 ug/ml after 24 hrs by luciferase reporter gene assay; assay type: cell-based
Outline: (§4)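 Huh7 seeded in 24-well plates for 24 h. They were cotransfected with pHBV1.2 plus a luciferase reporter carrying the AP-2 (pAP2-Luc) or ISRE (pISRE-Luc) element, at 1 μg/well, and pRLSV40, in serum-free DMEM for 24 h. After a PBS wash, cells were placed in DMEM with 2% FBS and treated with 10 μg/mL. Luciferase was read from lysates; mean ± SD, n = 3.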

[10] = system: Hepatitis B virus; assay: Decrease in HBV preS promoter activity infected in human HuH7 cells cotransfected with pHBV1.2 at 10 ug/ml after 24 hrs by luciferase reporter gene assay; assay type: cell-based; outline: as §1
[11] = system: Huh-7; assay: Decrease in IKKalpha protein expression in human HuH7 cells transfected with pHBV1.2 at 5 ug/ml after 2 days by immunoblot method relative to control; assay type: functional; outline: as §2
[12] = system: Huh-7; assay: Decrease in NF-kB p50 protein expression in human HuH7 cells transfected with pHBV1.2 at 5 ug/ml after 2 days by immunoblot method relative to control; assay type: functional; outline: as §2
[13] = system: Huh-7; assay: Cytotoxicity against human HuH7 cells infected with Hepatitis B virus subtype adw2 assessed as reduction in cell viability at >80 ug/ml after 3 days by MTS assay; assay type: cell-based; settings: huh-7, 72 h
Outline: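 HBV-expressing Huh7 cells were plated for 24 h, then exposed to serial dilutions (2.5–160 μg/mL) for 3 days. Viability was measured by MTS assay. Mean ± SD, n = 4, compared with untreated cells.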

[14] = system: Huh-7; assay: Decrease in IKKbeta protein expression in human HuH7 cells transfected with pHBV1.2 at 5 ug/ml after 2 days by immunoblot method relative to control; assay type: functional; outline: as §2
[15] = Antiviral activity against Hepatitis B virus subtype adw2 infected in human HuH7 cells assessed as effect on HBx level at 2.5 ug/ml after 2 days by immunoblot method relative to control; assay type: functional; outline: as §3
[16] = system: Hepatitis B virus subtype adw2; assay: Antiviral activity against Hepatitis B virus subtype adw2 infected in human HuH7 cells assessed as reduction in precore/pregenomic RNA level at 2.5 to 10 ug/ml after 2 days by northern blot method; assay type: functional, cell-based
Outline: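 After pHBV1.2 transfection of Huh7 cells for 2 days, cells were treated at 2.5, 5 or 10 μg/mL for 2 more days. Total RNA was Northern-blotted with an HBV whole-genome DNA probe. GAPDH served as loading control and β-gal marked transfection efficiency. Bands from three experiments were quantified by densitometry and normalized to GAPDH.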

[17] = system: Hepatitis B virus subtype adw2; assay: Antiviral activity against Hepatitis B virus subtype adw2 infected in human HuH7 cells assessed as reduction in SHBs level at 2.5 to 10 ug/ml after 2 days by immunoblot method; assay type: functional, cell-based; outline: as §3
[18] = system: Huh-7; assay: Decrease in NF-kB p65 protein expression in human HuH7 cells transfected with pHBV1.2 at 10 ug/ml after 2 days by immunoblot method relative to control; assay type: functional; outline: as §2
[19] = system: Huh-7; assay: Decrease in IKBalpha protein expression in human HuH7 cells transfected with pHBV1.2 at 5 ug/ml after 2 days by immunoblot method relative to control; assay type: functional; outline: as §2
[20] = Antiviral activity against Hepatitis B virus subtype adw2 infected in human HuH7 cells assessed as reduction in HBcAg level at 10 ug/ml after 2 days by immunoblot method relative to control; assay type: functional; outline: as §3
[21] = target: Transcription factor p65 (Homo sapiens) (UniProt Q04206); assay: Decrease in NF-kB p65 phosphorylation in human HuH7 cells transfected with pHBV1.2 at 5 ug/ml after 2 days by immunoblot method relative to control; assay type: cell-based; outline: as §2
[22] = system: Huh-7; assay: Decrease in IKBalpha protein expression in human HuH7 cells transfected with pHBV1.2 at 10 ug/ml after 2 days by immunoblot method relative to control; assay type: functional; outline: as §2
[23] = system: Huh-7; assay: Decrease in NF-kB p65 protein expression in human HuH7 cells transfected with pHBV1.2 at 2.5 ug/ml after 2 days by immunoblot method relative to control; assay type: functional; outline: as §2
[24] = system: Hepatitis B virus subtype adw2; assay: Antiviral activity against Hepatitis B virus subtype adw2 infected in human HuH7 cells assessed as inhibition of viral DNA replication after 3 days by RT-PCR method; assay type: functional, cell-based
Outline: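 HBV-expressing Huh7 cells were dosed at 2.5, 5 or 10 μg/mL for 3 days. Viral DNA was isolated from virion particles in the conditioned medium and quantified by real-time PCR. Mean ± SD, n = 3, compared with untreated cells.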

[25] = Effect on ISRE (unknown origin) promoter activity expressed in human HuH7 cells cotransfected with pHBV1.2 at 10 ug/ml after 24 hrs by luciferase reporter gene assay; assay type: cell-based; outline: as §4

Sequence of Transcription factor p65 (Homo sapiens) (Q04206 whole entry): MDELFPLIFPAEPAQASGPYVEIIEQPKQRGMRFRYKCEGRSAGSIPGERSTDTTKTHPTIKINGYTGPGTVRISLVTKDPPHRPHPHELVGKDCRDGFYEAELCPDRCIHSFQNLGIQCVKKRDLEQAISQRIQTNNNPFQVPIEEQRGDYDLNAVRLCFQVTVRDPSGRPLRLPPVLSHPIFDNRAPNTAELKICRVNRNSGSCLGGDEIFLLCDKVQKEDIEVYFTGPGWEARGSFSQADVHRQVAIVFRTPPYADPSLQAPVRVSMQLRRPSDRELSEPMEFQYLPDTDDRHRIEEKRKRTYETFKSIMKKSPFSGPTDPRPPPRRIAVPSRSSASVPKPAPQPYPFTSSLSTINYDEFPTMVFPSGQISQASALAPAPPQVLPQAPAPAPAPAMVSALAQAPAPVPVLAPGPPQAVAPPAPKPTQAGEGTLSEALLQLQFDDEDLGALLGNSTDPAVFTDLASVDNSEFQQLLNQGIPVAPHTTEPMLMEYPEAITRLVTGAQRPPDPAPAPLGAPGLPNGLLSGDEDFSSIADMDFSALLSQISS

fold change (FC) [21]: 0.88
SMILES: C=C1C[C@@]23CC[C@H]4[C@@](C)(CCC[C@@]4(C)NC(=O)NCCCC)[C@@H]2CC[C@]1(O)C3
Activity [1]: Active | fold change (FC) [2]: 0.97 | Activity [3]: Active | fold change (FC) [4]: 0.26 | fold change (FC) [5]: 0.33 | fold change (FC) [6]: 0.88 | Activity [7]: Dose-dependent effect | fold change (FC) [8]: 0.87 | Activity [9]: inactive | Activity [10]: Active | fold change (FC) [11]: 1.01 | fold change (FC) [12]: 0.97 | Activity [13]: Toxic | fold change (FC) [14]: 0.97 | fold change (FC) [15]: 1.12 | Activity [16]: Active | Activity [17]: Active | fold change (FC) [18]: 0.33 | fold change (FC) [19]: 0.94 | fold change (FC) [20]: 0.11 | fold change (FC) [22]: 0.25 | fold change (FC) [23]: 0.89 | inhibition [24]: Dose-dependent effect | Activity [25]: inactive
